Screens as filed in PubChem.
Hits are enriched below; roughly 1.7% of the tested compounds scored in any of these assays.
EBV gp42 inh = EBV gp42 inhibition; Q1HVG2; Fluorescence polarization binding assay, mP read-out; inhibition, % (tested at 21.74 µM); 220,000 compounds, 0.42% hits; in the data active = inhibition above about 50%
HCV NS3 hel inh = HCV NS3 helicase inhibition; AID 1800; 290,000 compounds, 0.56% hits; NS3 helicase DNA unwinding, Cy5 molecular beacon fluorescence; inhibition, % at 10.9 µM;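 active = inhibition above the mean of all tested compounds plus 3 SD, set per campaign, cut at about 35% in these data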
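Assay system – hepatitis C virus NS3 helicase domain fragment enzyme · Buffer or medium – MOPS pH 6.5, MgCl2, DTT, Tween20, BSA · Reagent – Cy5/quencher beacon DNA duplex and ATP to start · Compound – single 10.9 µM dose · Timing – 1 h at 25 °C · Technique – Cy5 beacon fluorescence read at start and 1 h · Measure – % inhibition of unwinding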
HCV core dimer = blocks dimerization of HCV core protein | TR-FRET GST/Flag-core106 dimerization, 1536-well | inhibition, % at 5 µM | 300,000 compounds, 0.33% hits;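 active = inhibition above the mean of all tested compounds plus 3 SD, set per screening campaign, cut at about 45% in these data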
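Assay system: GST-tagged and Flag-tagged HCV core protein residues 1-106 / Times: compound-protein-antibody incubation 4 h at 22.5 °C / Signal: time-resolved FRET, ex 340 nm, em 617 and 671 nm / Evaluation: % inhibition based on acceptor/donor emission ratio / Benchmarks: wells lacking GST-core106 and wells with excess unlabelled core106 / Repeats: singlicate, one well per compound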
MEX-5 binding = C. elegans MEX-5 TCR-2 RNA binding activity | AID 1832 | activity score (negative = inhibition of binding), % at 10 µM | MEX-5/FITC-TCR2 RNA binding, fluorescence polarization; stronger effect = lower value | 300,000 compounds, 0.38% hits | Q9XUB2;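 active = inhibition past about -25% in most replicates, and total fluorescence under double the plate's negative control median, limit read from the data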
Target sequence (Q9XUB2 whole entry, looked up): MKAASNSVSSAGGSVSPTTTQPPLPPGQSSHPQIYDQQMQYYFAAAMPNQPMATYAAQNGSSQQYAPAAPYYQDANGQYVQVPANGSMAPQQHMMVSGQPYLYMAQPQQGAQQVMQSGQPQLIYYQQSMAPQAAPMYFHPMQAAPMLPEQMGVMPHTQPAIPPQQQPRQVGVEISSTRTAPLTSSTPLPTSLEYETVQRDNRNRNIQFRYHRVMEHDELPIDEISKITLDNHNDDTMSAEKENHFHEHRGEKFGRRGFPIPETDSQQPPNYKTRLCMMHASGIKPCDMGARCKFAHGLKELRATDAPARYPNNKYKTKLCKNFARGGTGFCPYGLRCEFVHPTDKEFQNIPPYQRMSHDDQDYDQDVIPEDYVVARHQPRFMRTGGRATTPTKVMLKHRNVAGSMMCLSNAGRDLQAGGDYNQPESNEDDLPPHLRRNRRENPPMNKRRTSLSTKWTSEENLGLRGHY
ZTA counter = blocks Epstein-Barr virus ZTA, an EBNA-1 counter-screen; ZTA-DNA binding, fluorescence polarization; 320,000 compounds, 0.15% hits; AID 2234; inhibition, % at 11 µM; in the data active = inhibition above about 33%
EBNA-1 inhibitor = blocks EBNA-1 binding to DNA. EBNA-1 DNA binding, fluorescence polarization. inhibition, % at 14.8 µM. 300,000 compounds, 0.34% hits; in the data active = inhibition above about 28%
EBNA-1 confirm = EBNA-1 (EBV) inhibition, confirmation; shares compounds with EBNA-1 inhibitor; Recombinant EBNA-1 DBD, Cy5-DNA fluorescence polarization; inhibition, % at 14.8 µM; 830 compounds, 35% hits; AID 2292;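 active = mean inhibition across replicates above a set limit taken from the earlier primary screen, cut at about 28% in these data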
ZTA DNA inh trip = counter-screen for EBNA-1 inhibitors: Epstein-Barr virus ZTA inhibitors, triplicate; shares compounds with EBNA-1 inhibitor; Zta-ZRE DNA binding, Cy5 fluorescence polarization; AID 2328; inhibition, % at 11.1 µM; 830 tested, under 10 active;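 active = mean inhibition over triplicates above a set limit taken from the primary EBNA-1 screen, cut at about 37% in these data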;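 note: purified full length Zta protein with Cy5 labeled ZRE DNA probe; inhibitors lower polarization by freeing the labeled DNA probe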
A number is an active result; n = inactive; u = inconclusive; x = not tested or not shown.

SMILES | EBV gp42 inh | HCV NS3 hel inh | HCV core dimer | MEX-5 binding | ZTA counter | EBNA-1 inhibitor | EBNA-1 confirm | ZTA DNA inh trip
CCOc1ccc(Nc2nnc(SCc3nc4ccccc4c(=O)[nH]3)s2)cc1 | n | n | n | n | n | 37.9 | 51.9 | n
Cc1ccc(CNC(=O)CCCn2c(=O)c3ccccc3n(CC(=O)NCc3ccco3)c2=O)cc1 | n | n | n | n | n | n | x | x
Cn1cnnc1SCC(=O)Nc1sccc1C#N | n | n | n | n | n | n | x | x
Cc1cc(Cl)ccc1OCCCC(=O)OCC(N)=O | n | n | n | n | n | n | x | x
O=C(N/N=C/c1ccc(-c2cccc([N+](=O)[O-])c2)o1)c1ccccc1O | n | n | n | n | n | n | x | x
CN1/C(=C\C=C2/SC(=S)N(CC(=O)O)C2=O)C(C)(C)c2ccccc21 | n | n | n | u | n | n | x | x
CCCCCn1c(=O)[nH]c2cc(C(=O)NCc3ccc4c(c3)OCO4)ccc2c1=O | n | n | n | n | n | 31 | n | n
COc1ccc(Cc2nnc(NC(=O)Nc3ccccc3F)s2)cc1OC | x | n | n | n | n | 36.7 | 70.6 | n
CC(CCc1ccco1)NC(=O)c1cccc2c1C(=O)N(C1CCCCC1)C2 (stereo unspecified) | n | n | n | n | n | n | x | x
CCOc1ccc(CCNC(=O)COC(=O)c2cc(OC)c(OC)c(OC)c2)cc1OCC | n | n | n | n | n | n | x | x
CCn1c2ccccc2c2cc([N+](=O)[O-])ccc21 | n | n | n | n | n | n | x | x
COc1ccc(C(=O)NCCC2=CCCCC2)cc1OC1CCN(C(C)C)CC1 | x | n | n | n | n | n | x | x
O=C(CCCCCn1c(=S)[nH]c2ccccc2c1=O)NCc1ccc2c(c1)OCO2 | n | n | n | n | n | 32 | n | n
COC(=O)c1cn(NC(=O)Cc2ccc(Cl)c(Cl)c2)c(=O)c2ccccc12 | n | n | n | n | n | 44 | n | n
O=[N+]([O-])c1cc(CN2CCN(c3cccc(C(F)(F)F)c3)CC2)c2cccnc2c1O | n | n | n | n | n | n | x | x
CS(=O)(=O)N(Cc1ccccc1)c1ccc(C(=O)Nc2ccccc2C(=O)O)cc1 | x | n | n | n | n | n | x | x
CN(C)c1ccc(NC(=O)Cn2c(=O)n(Cc3ccccc3)c(=O)c3ccccc32)cc1 | n | n | n | n | n | 43.3 | 34.9 | n
CC1CCN(S(=O)(=O)c2ccc(-c3nnc(SCc4cccnc4)o3)cc2)CC1 | n | n | n | n | n | 44 | n | n
O=C(CSC(=S)N1CCCCC1)Nc1nc(-c2ccccc2)c(-c2ccccc2)o1 | n | n | n | n | n | 36 | n | n
COc1cc(C)ccc1OCc1cc(C(=O)N2CCC(c3ccc(F)cc3)C2)no1 (stereo unspecified) | x | n | n | n | n | 31 | n | n
COc1ccccc1N(C)S(=O)(=O)c1ccc(C(=O)NC2=NCCS2)cc1 | n | n | n | n | n | 45 | n | n
COC(=O)c1ccc(NC(=O)Cn2nc(-c3ccncc3)nc2SCC(=O)Nc2nccs2)cc1 | n | n | n | n | n | 51.7 | 34.9 | n
O=C(CCn1c(=S)[nH]c2ccccc2c1=O)Nc1cccc(Cl)c1 | x | n | n | n | n | 28 | n | n
CCOC(=O)c1cnc2c(ccc3ccccc32)c1NCCCN(C)C | x | n | n | n | n | n | x | x
C=CCNC(=S)NNC(=O)c1ccccc1 | n | n | n | n | n | 76.8 | n | n
CC(=O)c1cccc(NC(=O)c2ccc(-c3ccccc3[N+](=O)[O-])o2)c1 | n | n | n | n | n | 36 | n | n
CCOc1ccc(/C=N/NC(=O)C(=O)NCc2ccco2)cc1 | n | n | n | x | n | 34 | n | n
Cc1ccc(S(=O)(=O)/N=C(\N)Nc2nc(C)c3ccc(C)cc3n2)cc1 | n | n | n | n | n | 37 | n | n
CCc1nnc(/N=C/c2c(O)n(-c3ccc(Cl)cn3)c(=O)c3ccccc23)s1 | n | n | n | n | n | n | x | x
